From ChEMBL document CHEMBL1153533, “Phosphoramidate prodrugs of 2'-C-methylcytidine for therapy of hepatitis C virus infection” (J Med Chem, 2009)
pEC50: −log10 of the molar value.

Legend:
Hepacivirus hominis = experiment: Inhibition of HCV NS5B polymerase by cell-based assay
Hepatitis C virus [1] = experiment: Antiviral activity against HCV infected in human HBI10A cells by subgenomic viral replicon assay; format: functional, organism-based, Hepacivirus hominis
[2] = Cytotoxicity against human HBI10A cells
[3] = Selectivity index, ratio of CC50 for human HBI10A cells to EC50 for HCV infected in human HBI10A cells
In short: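 Subgenomic HCV replicon assay gives EC₅₀ (n = 2-9 independent determinations). CC₅₀ is the concentration cutting cell viability by 50%. SI = CC₅₀/EC₅₀.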

Hepatitis C virus [4] = experiment: Antiviral activity against HCV infected in human HBI10A cells at 20 uM by subgenomic viral replicon assay; format: functional, Hepacivirus hominis
Hepatocyte = experiment: Stability in cryopreserved primary human hepatocytes assessed as increase in intracellular nucleoside triphosphate formation by LC-MS/MS analysis; format: ADME, cell-based
Hepatitis C virus [5] = experiment: Antiviral activity against HCV assessed as logarithmic reduction in plasma viral RNA at 800 mg, po BID after 14 days; format: functional, Hepacivirus hominis
[6] = Stability in human HBI10A cells assessed as intracellular nucleoside triphosphate AUC (0 to 24 hrs) at 100 uM by LC-MS/MS analysis
Hamster = experiment: AUC (0 to 48 hrs) in hamster at 1 mg/kg, sc; format: ADME, organism-based, Plasma; parameters: time < 48 hr, dose 1 mg/kg, route subcutaneous; conditions: cricetinae, in vivo
[7] = Drug concentration in hamster liver assessed as nucleoside triphosphate level at 1.5 umol/kg, sc after 6 hrs; conditions: cricetinae, in vivo
[8] = Drug level in hamster liver assessed as nucleoside triphosphate level at 1 mg/kg, sc after 24 hrs; format: ADME, organism-based; parameters: dose 1 mg/kg, route subcutaneous; conditions: cricetinae, in vivo, read-out: Drug uptake
[9] = Drug level in rabbit liver assessed as nucleoside triphosphate level at 1 mg/kg, sc after 24 hrs; format: ADME, organism-based, Oryctolagus cuniculus; parameters: dose 1 mg/kg, route subcutaneous; conditions: in vivo, read-out: Drug uptake
Liver [10] = experiment: Drug level in rat liver assessed as nucleoside triphosphate level at 1 mg/kg, sc after 24 hrs; format: ADME, organism-based; parameters: dose 1 mg/kg, route subcutaneous; conditions: in vivo, read-out: Drug uptake
Liver [11] = experiment: Drug concentration in rat liver assessed as nucleoside triphosphate level at […], sc after 6 hrs; format: ADME, organism-based; conditions: in vivo, read-out: Drug uptake
Hepatitis C virus [12] = experiment: Antiviral activity against HCV assessed as logarithmic reduction in plasma viral RNA at 1500 mg, QD after 14 days; format: functional, Hepacivirus hominis
Hepatitis C virus [13] = experiment: Antiviral activity against HCV assessed as logarithmic reduction in plasma viral RNA at 1500 mg, po BID after 14 days; format: functional, Hepacivirus hominis

SMILES	CC50 [2] [µM]	Ratio CC50/EC50 [3]	pEC50 (Hepatitis C virus [1]; Hepatitis C virus, HBI10A)	other results
C[C@@]1(O)[C@H](O)[C@@H](CO)O[C@H]1n1ccc(N)nc1=O	–	–	–	Activity (Hepacivirus hominis): 2 µM
CCOC(=O)[C@H](C)NP(=O)(OC[C@H]1O[C@@H](n2ccc(N)nc2=O)[C@](C)(O)[C@@H]1O)Oc1ccc(Cl)cc1 (stereo partly specified)	> 20	–	–	pEC50 (Hepatitis C virus [1]; hbi10a): 6.00
CCOC(=O)[C@H](C)NP(=O)(OC[C@H]1O[C@@H](n2ccc(N)nc2=O)[C@](C)(O)[C@@H]1O)OCC(Cl)(Cl)Cl (stereo partly specified)	> 50	>5	5.00	inhibition at 20 µM (Hepatitis C virus [4]): 52%
CC(C)[C@H](N)C(=O)O[C@@H]1[C@@H](CO)O[C@@H](n2ccc(N)nc2=O)[C@]1(C)O [VALOPICITABINE]	> 100	>13	5.12	Activity (Hepatocyte): Dose-dependent effect; Activity (Hepatitis C virus [5]): 1.2; AUC [6]: 70 µM·h
CCCC(CCC)COC(=O)[C@H](C)NP(=O)(O)OC[C@H]1O[C@@H](n2ccc(N)nc2=O)[C@](C)(O)[C@@H]1O	> 100	–	5.09	AUC (Hamster): 700 µM·h; Drug uptake [7]: 39 µM; concentration [8]: 6 µM; concentration [9]: 4.1 µM; concentration (Liver [10]): 2.9 µM; concentration (Liver [11]): 5 µM
CCOC(=O)[C@H](C)NP(=O)(OC[C@H]1O[C@@H](n2ccc(N)nc2=O)[C@](C)(O)[C@@H]1O)Oc1ccccc1C(=O)OC (mixture of isomers)	> 50	>5	4.96	–
CCCC[C@H](NP(=O)(OC[C@H]1O[C@@H](n2ccc(N)nc2=O)[C@](C)(O)[C@@H]1O)Oc1ccc(Cl)cc1)C(=O)OCC (mixture of isomers)	> 20	>13	5.82	–
CCOC(=O)[C@H](C)NP(=O)(OC[C@H]1O[C@@H](n2ccc(N)nc2=O)[C@](C)(O)[C@@H]1O)Oc1cccc2ccccc12 (stereo partly specified)	15	75	6.70	–
CCOC(=O)[C@@H](NP(=O)(OC[C@H]1O[C@@H](n2ccc(N)nc2=O)[C@](C)(O)[C@@H]1O)Oc1ccc(Cl)cc1)c1ccccc1 (mixture of isomers)	> 20	>2.5	5.13	–
COC(=O)[C@H](C)NP(=O)(OC[C@H]1O[C@@H](n2ccc(N)nc2=O)[C@](C)(O)[C@@H]1O)Oc1ccc(OC)cc1 (mixture of isomers)	> 50	>13	5.43	–
CC(C)C(=O)OC[C@@]1(N=[N+]=[N-])O[C@@H](n2ccc(N)nc2=O)[C@H](OC(=O)C(C)C)[C@@H]1OC(=O)C(C)C [BALAPIRAVIR]	–	–	–	Activity (Hepatitis C virus [12]): 1.2
CCOC(=O)[C@H](C)NP(=O)(OC[C@H]1O[C@@H](n2ccc(N)nc2=O)[C@](C)(O)[C@@H]1O)Oc1ccccc1C (stereo partly specified)	9	50	6.74	–
CCOC(=O)[C@H](C)NP(=O)(OC[C@H]1O[C@@H](n2ccc(N)nc2=O)[C@](C)(O)[C@@H]1O)Oc1ccc2c(ccn2C(=O)OC(C)(C)C)c1 (stereo partly specified)	> 20	40	6.30	–
CCCOC(=O)[C@H](C)NP(=O)(OC[C@H]1O[C@@H](n2ccc(N)nc2=O)[C@](C)(O)[C@@H]1O)Oc1ccccc1 (stereo partly specified)	> 20	–	6.01	–
CCCC(CCC)C(=O)OCCNP(=O)(O)OC[C@H]1O[C@@H](n2ccc(N)nc2=O)[C@](C)(O)[C@@H]1O	–	–	–	Drug uptake [7]: 13 µM; concentration (Liver [11]): 36 µM
CCCCOC(=O)[C@H](C)NP(=O)(OC[C@H]1O[C@@H](n2ccc(N)nc2=O)[C@](C)(O)[C@@H]1O)Oc1ccccc1Cl (stereo partly specified)	> 20	>23	6.06	–

SMILES	CC50 [2] [µM]	Ratio CC50/EC50 [3]	pEC50 (Hepatitis C virus [1]; Hepatitis C virus, HBI10A)	other results
CCOC(=O)[C@H](CC(C)C)NP(=O)(OC[C@H]1O[C@@H](n2ccc(N)nc2=O)[C@](C)(O)[C@@H]1O)Oc1ccc(Cl)cc1 (mixture of isomers)	> 50	>7	5.15	–
CCCCOC(=O)[C@H](C)NP(=O)(OC[C@H]1O[C@@H](n2ccc(N)nc2=O)[C@](C)(O)[C@@H]1O)Oc1ccc(Cl)c2ccccc12 (mixture of isomers)	> 20	125	6.80	–
CCCCOC(=O)[C@H](C)NP(=O)(OC[C@H]1O[C@@H](n2ccc(N)nc2=O)[C@](C)(O)[C@@H]1O)Oc1cccc2ccccc12 (stereo partly specified)	9	–	7.05	–
COCCCOC(=O)[C@H](C)NP(=O)(OC[C@H]1O[C@@H](n2ccc(N)nc2=O)[C@](C)(O)[C@@H]1O)Oc1ccccc1 (stereo partly specified)	> 20	–	5.72	–
CCOC(=O)[C@H](Cc1c[nH]c2ccccc12)NP(=O)(OC[C@H]1O[C@@H](n2ccc(N)nc2=O)[C@](C)(O)[C@@H]1O)Oc1ccc(Cl)cc1 (single isomer, unassigned)	> 50	>3	4.77	–
COC(=O)CCNP(=O)(OC[C@H]1O[C@@H](n2ccc(N)nc2=O)[C@](C)(O)[C@@H]1O)Oc1ccc(Cl)cc1 (mixture of isomers)	> 20	–	< 4.70	–
COC(=O)[C@@H](C)NP(=O)(OC[C@H]1O[C@@H](n2ccc(N)nc2=O)[C@](C)(O)[C@@H]1O)Oc1ccc(Cl)cc1 (mixture of isomers)	> 20	>2.5	5.11	–
CCOC(=O)[C@H](C)NP(=O)(OC[C@H]1O[C@@H](n2ccc(N)nc2=O)[C@](C)(O)[C@@H]1O)Oc1ccc(Cl)cc1 (mixture of isomers)	–	–	–	pEC50 (Hepatitis C virus [1]; hbi10a): 5.74
CCOC(=O)[C@H](C)NP(=O)(OCc1ccccc1)OC[C@H]1O[C@@H](n2ccc(N)nc2=O)[C@](C)(O)[C@@H]1O (stereo partly specified)	> 20	–	< 4.70	–
CC(C)C(=O)OC[C@H]1O[C@@H](n2ccc(N)nc2=O)[C@](C)(F)[C@@H]1OC(=O)C(C)C [MERICITABINE]	–	–	–	Activity (Hepatitis C virus [13]): 2.7
COC(=O)CNP(=O)(OC[C@H]1O[C@@H](n2ccc(N)nc2=O)[C@](C)(O)[C@@H]1O)Oc1ccc(Cl)cc1 (mixture of isomers)	> 20	>25	6.10	–
COC(=O)[C@H](Cc1ccccc1)NP(=O)(OC[C@H]1O[C@@H](n2ccc(N)nc2=O)[C@](C)(O)[C@@H]1O)Oc1ccc(Cl)cc1 (mixture of isomers)	> 20	–	< 4.70	–
COC(=O)[C@H](C)NP(=O)(OC[C@H]1O[C@@H](n2ccc(N)nc2=O)[C@](C)(O)[C@@H]1O)Oc1ccc(C(F)(F)F)cc1 (stereo partly specified)	> 50	>5	5.02	–
CCOC(=O)[C@H](C)NP(=O)(OC[C@H]1O[C@@H](n2ccc(N)nc2=O)[C@](C)(O)[C@@H]1O)Oc1cc(C)c(Cl)cc1C(C)C (stereo partly specified)	9	47	6.72	–
CCOC(=O)[C@H](C)NP(=O)(OC[C@H]1O[C@@H](n2ccc(N)nc2=O)[C@](C)(O)[C@@H]1O)Oc1ccc(Cl)cc1 (single isomer, unassigned)	–	–	–	pEC50 (Hepatitis C virus [1]; hbi10a): 5.10
CCOC(=O)[C@H](C)NP(=O)(OC[C@H]1O[C@@H](n2ccc(N)nc2=O)[C@](C)(O)[C@@H]1O)Oc1ccc(C[C@H](N)C(=O)OC)cc1 (stereo partly specified)	> 20	–	< 4.70	–
